Experimental data: ChEMBL document CHEMBL1133719, “Synthesis and preliminary biological evaluations of CC-1065 analogues: effects of different linkers and terminal amides on biological activity” (J Med Chem, 2000)
“And” between values parts separate entries of the source, which are not always exact repeats. Equal entries are not always repeated.

Tests used:
786-0 = test: Cytotoxicity against NCI tumor panel, 786-0 renal cancer cell line; assay type: functional, cell-based; conditions: Homo sapiens
In short: (§1)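 NCI cell-line panel screen run by the National Cancer Institute; sulforhodamine B (SRB) readout after 48-h drug incubation.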

A549 = test: Cytotoxicity against NCI tumor panel, A-549/ATCC non small-cell lung cancer cell line; assay type: functional, cell-based; conditions: Homo sapiens; in short: as §1
A498 = test: Cytotoxicity against NCI tumor panel, A-498 renal cancer cell line; assay type: functional, cell-based; conditions: Homo sapiens; in short: as §1
ACHN = test: Cytotoxicity against NCI tumor panel, ACHN renal cancer cell line; assay type: functional, cell-based; conditions: Homo sapiens; in short: as §1
BT-549 = test: Cytotoxicity against NCI tumor panel, BT-549 breast cancer cell line; assay type: functional, cell-based; conditions: Homo sapiens; in short: as §1
CCRF-CEM = test: Cytotoxicity against NCI tumor panel, CCRF-CEM leukemia cell line; assay type: functional, cell-based; conditions: Homo sapiens; in short: as §1
CAKI-1 = test: Cytotoxicity against NCI tumor panel, CAKI-1 renal cancer cell line; assay type: functional, cell-based; conditions: Homo sapiens; in short: as §1
COLO 205 = test: Cytotoxicity against NCI tumor panel, COLO 205 colon cancer cell line; assay type: functional, cell-based; conditions: Homo sapiens; in short: as §1
EKVX = test: Cytotoxicity against NCI tumor panel, EKVX non small-cell lung cancer cell line; assay type: functional, cell-based; conditions: Homo sapiens; in short: as §1
HCT-116 = test: Cytotoxicity against NCI tumor panel, HCT116 colon cancer cell line; assay type: functional, cell-based; conditions: Homo sapiens; in short: as §1
HOP-92 = test: Cytotoxicity against NCI tumor panel, HOP-92 non small-cell lung cancer cell line; assay type: functional, cell-based; conditions: Homo sapiens; in short: as §1
HT-29 = test: Cytotoxicity against NCI tumor panel, HT-29 colon cancer cell line; assay type: functional, cell-based; conditions: Homo sapiens
In short: (§2)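 Performed by NCI with the sulforhodamine B (SRB) method on its human tumour cell panel, using a 48-h drug incubation.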

HL-60 = test: Cytotoxicity against NCI tumor panel, HL-60(TB) leukemia cell line; assay type: functional, cell-based; conditions: Homo sapiens; in short: as §1
K562 = test: Cytotoxicity against NCI tumor panel, K-562 leukemia cell line; assay type: functional, cell-based; conditions: Homo sapiens; in short: as §2
IGROV-1 = test: Cytotoxicity against NCI tumor panel, IGROV1 ovarian cancer cell line; assay type: functional, cell-based; conditions: Homo sapiens; in short: as §2
KM12 = test: Cytotoxicity against NCI tumor panel, KM12 colon cancer cell line; assay type: functional, cell-based; conditions: Homo sapiens; in short: as §2
MDA-N = test: Cytotoxicity against NCI tumor panel, MDA-N breast cancer cell line; assay type: functional, cell-based; conditions: Homo sapiens; in short: as §2
MDA-MB-231 = test: Cytotoxicity against NCI tumor panel, MDA-MB-231/ATCC breast cancer cell line; assay type: functional, cell-based; conditions: Homo sapiens; in short: as §2
Mus musculus [1] = test: Haematological effects in mice dose administered intraperitoneally; assay type: functional
In short: (§3)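 Non-tumor-bearing female CDF1 mice, 10 per group. Drugs were dissolved in DMSO, diluted in 30% DMSO/0.5% glucose, and given as a single ip dose on day 1 (doses per kg). Blood was sampled on day 27 for WBC, platelet, RBC and MCHC counts. Values are medians of 10 mice.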

MOLT-4 = test: Cytotoxicity against NCI tumor panel, MOLT-4 leukemia cell line; assay type: functional, cell-based; conditions: Homo sapiens; in short: as §2
MCF7 = test: Cytotoxicity against NCI tumor panel, MCF-7 breast cancer cell line; assay type: functional, cell-based; conditions: Homo sapiens; in short: as §2
Mus musculus [2] = organism: Mus musculus; test: Mice bearing B16BL6 leukemia at a dose 100; assay type: functional; conditions: in the assay text read “melanoma” for “leukemia”
In short: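 Female BDF1 mice (4-6 weeks old, 8 per group) were inoculated ip with 10⁶ B16BL6 melanoma cells on day 0. Drugs in dimethylacetamide were diluted in DMA:Cremophor:water (1:5:44) and given ip at 0.1 mL on days 1, 5 and 9 (doses per kg). Read-outs were %ILS = (T/C − 1) × 100 on median survival of dying animals only, mean body weight change from day 1 to day 10 (g/mouse), and 90-day survivors.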

Mus musculus [3] = test: Antitumor activity was tested in mice and percent increase of life span at a dose of 25 ug/kg was reported; assay type: functional
Mus musculus [4] = test: Antitumor activity was tested in mice and percent increase of life span at a dose of 50 ug/kg was reported; assay type: functional
In short: (§4)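 B16BL6 cells were cultured as monolayers, and 10⁶ cells were injected ip on day 0 into female BDF1 mice (4-6 weeks, 8 per group). Drug in dimethylacetamide was diluted in DMA/Cremophor/water (1:5:44) and 0.1 mL given ip on days 1, 5 and 9. %ILS came from median survival of dying animals; 90-day survivors were counted; mean weight change covered days 1-10.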

Mus musculus [5] = organism: Mus musculus; test: Mean corpuscular haemoglobin concentration; assay type: functional
In short: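 Non-tumour-bearing female CDF1 mice, 10 per group. Drug was dissolved in DMSO, diluted in 30% DMSO/0.5% glucose, and given as a single ip dose on day 1. Blood was sampled on day 27 for WBC, platelet, RBC and MCHC measurements. Values are medians of 10 mice, with saline or vehicle controls.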

Mus musculus [6] = test: Antitumor activity in BDF1 male mice bearing L1210 Leukemia at a dose of 42 ug/kg; survivors for 30 days was reported; assay type: functional
In short: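 Male BDF1 mice, 4-6 weeks old, 6 per group, were given 10⁵ L1210 cells ip on day 0. Drug in DMF was diluted in 30% DMSO/0.5% glucose and given ip on days 1, 5 and 9. %ILS = (T/C − 1) × 100 on median survival of dying animals only; 30-day survivors noted separately. Group weight change was taken from day 0 to the lowest-weight day.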

Mus musculus [7] = test: Antitumor activity in mice bearing B16BL6 melanoma at a dose of 50 ug/kg; survivors for 90 days was reported; assay type: functional; in short: as §4
Mus musculus [8] = test: Antitumor activity in mice bearing L1210 Leukemia at a dose of 30 ug/kg; survivors for 60 days was reported; assay type: functional
In short: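 Female CDF1 mice, 10 per group, got 100 L1210 cells ip on day 0. Drug in DMSO was diluted with 30% DMSO in 0.5% glucose and dosed ip on days 1, 5 and 9. Long-term (60-day) survivors are given as percent of the group.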

Mus musculus [9] = organism: Mus musculus; test: Hematological effects in female CDF1 mice at the dose of 50ug, in white blood cells; assay type: functional; in short: as §3
OVCAR-8 = test: Cytotoxicity against NCI tumor panel, OVCAR-8 ovarian cancer cell line; assay type: functional, cell-based; conditions: Homo sapiens; in short: as §2
NCI-H522 = test: Cytotoxicity against NCI tumor panel, NCI-H522 non small-cell lung cancer cell line; assay type: functional, cell-based; conditions: Homo sapiens; in short: as §2
PC-3 = test: Cytotoxicity against NCI tumor panel, PC-3 prostate cancer cell line; assay type: functional, cell-based; conditions: Homo sapiens; in short: as §2
SF-295 = test: Cytotoxicity against NCI tumor panel, SF-295 CNS cancer cell line; assay type: functional, cell-based; conditions: Homo sapiens; in short: as §2
SNB-75 = test: Cytotoxicity against NCI tumor panel, SNB-75 CNS cancer cell line; assay type: functional, cell-based; conditions: Homo sapiens; in short: as §2
SR = test: Cytotoxicity against NCI tumor panel, SR leukemia cell line; assay type: functional, cell-based; conditions: Homo sapiens; in short: as §2
SNB-19 = test: Cytotoxicity against NCI tumor panel, SNB-19 CNS cancer cell line; assay type: functional, cell-based; conditions: Homo sapiens; in short: as §2
SK-MEL-2 = test: Cytotoxicity against NCI tumor panel,SK-MEL2 melanoma cancer cell line; assay type: functional, cell-based; conditions: Homo sapiens; in short: as §2
SK-OV-3 = test: cytotoxicity against NCI tumor panel, SK-OV-3 ovarian cancer cell line; assay type: functional, cell-based; conditions: Homo sapiens; in short: as §2
SK-MEL-5 = test: Cytotoxicity against NCI tumor panel, SKMEL-5 melanoma cancer cell line; assay type: functional, cell-based; conditions: Homo sapiens; in short: as §2
SF-268 = test: Cytotoxicity against NCI tumor panel, SF-268 CNS cancer cell line; assay type: functional, cell-based; conditions: Homo sapiens; in short: as §2
SW-620 = test: Cytotoxicity against NCI tumor panel, SW_620 colon cancer cell line; assay type: functional, cell-based; conditions: Homo sapiens; in short: as §2
TK-10 = test: Cytotoxicity against NCI tumor panel, TK10 renal cancer cell line; assay type: functional, cell-based; conditions: Homo sapiens; in short: as §2
[10] = Minimal drug concentration necessary to inhibit incorporation of [3H]thymidine in U937 Leukemia cells; assay type: functional, cell-based, Homo sapiens
Mus musculus [11] = organism: Mus musculus; test: Antitumor activity in mice bearing B16BL6 melanoma; survivors for 90 days was reported

## CC(=O)Nc1ccc2[nH]c(C(=O)Nc3ccc4[nH]c(C(=O)N5CC(CCl)c6c5cc(O)c5ccccc65)cc4c3)cc2c1 (centres undefined)
786-0
  IC50: 1.66 nM
A549
  IC50: 1.49 nM
A498
  IC50: 3.95 nM
ACHN
  IC50: 1.28 nM
BT-549
  IC50: 3.29 nM
CCRF-CEM
  IC50: 3.14 nM
CAKI-1
  IC50: 4.27 nM
COLO 205
  IC50: 2.99 nM
EKVX
  IC50: 2.39 nM
HCT-116
  IC50: 0.495 nM
HOP-92
  IC50: 2.11 nM
HT-29
  IC50: 1.34 nM
HL-60
  IC50: 1.4 nM
K562
  IC50: 3.76 nM
IGROV-1
  IC50: 1.01 nM
KM12
  IC50: 1.78 nM
MDA-N
  IC50: 2.22 nM
MDA-MB-231
  IC50: 5.97 nM
Mus musculus [1]
  Dose: 0.05 mg/kg
MOLT-4
  IC50: 0.375 nM
MCF7
  IC50: 0.476 nM
Mus musculus [2]
  Dose: 0.1 mg/kg
Mus musculus [3]
  ILS: 67% and 107%
Mus musculus [4]
  ILS at 0.05 mg/kg: 59%
Mus musculus [5]
  MCHC: 36.7 g/dL
Mus musculus [6]
  No. of survivors: 0
Mus musculus [7]
  No. of survivors: 0
Mus musculus [8]
  % survivors: 40%
Mus musculus [9]
  WBC: 13.1 10e3 ul-1
OVCAR-8
  IC50: 1.6 nM
NCI-H522
  IC50: 0.238 nM
PC-3
  IC50: 2.03 nM
SF-295
  IC50: 2.64 nM
SNB-75
  IC50: 0.513 nM
SR
  IC50: 0.562 nM
SNB-19
  IC50: 2.59 nM
SK-MEL-2
  IC50: 2.11 nM
SK-OV-3
  IC50: 4.33 nM
SK-MEL-5
  IC50: 1.11 nM
SF-268
  IC50: 0.212 nM
SW-620
  IC50: 2.36 nM
TK-10
  IC50: 3.13 nM
[10]
  IC50: 0.4 nM
Mus musculus [11]
  No. of survivors: 0
